In ChEMBL document CHEMBL1141152, “Efficient transfection of DNA by liposomes formulated with cationic gemini amphiphiles” (2005):

How the values were obtained:
Type in all cases: functional, Rattus norvegicus
[1] = Percentage survived cells of LA7 cell line done for 6 hr with compound (8.5 uM) in trypan blue exclusion dye test
Summary of the method: (§1)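 LA7 rat mammary adenocarcinoma cells grown in DMEM with 10% FCS, penicillin/streptomycin, insulin and hydrocortisone (50 ng/mL each). Exposed 6 h to DMPC/cationic amphiphile liposomes (1/1; doubled amphiphile for single-headgroup surfactant), concentrations 425 μM to 8.5 μM; medium then replaced. Viability by Trypan blue exclusion 24 h later, counting unstained cells. Duplicates, at least five times; typical experiment shown.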

[2] = Percentage survived cells of LA7 cell line done for 6 hr with compound (21.3 uM) in trypan blue exclusion dye test; summary of the method: as §1
[3] = Percentage survived cells of LA7 cell line done for 6 hr with compound (42.5 uM) in trypan blue exclusion dye test; summary of the method: as §1
[4] = Percentage survived cells of LA7 cell line done for 6 hr with compound (213 uM) in trypan blue exclusion dye test; summary of the method: as §1
[5] = Percentage survived cells of LA7 cell line done for 6 hr with compound (85 uM) in trypan blue exclusion dye test; summary of the method: as §1

Structure (SMILES) | Survival [1] | Survival [2] | Survival [3] | Survival [4] | Survival [5]
CCCCCCCCCCCCCCCC[N+](C)(C)CCOC.[Br-] | 100% | 100% | 100% | 50% | 80%
CCCCCCCCCCCCCCCC[N+](C)(C)CCCC[N+](C)(C)CCCCCCCCCCCCCCCC.[Br-].[Br-] [CATIONIC AMPHIPHILE] | 100% | 100% | 100% | 50% | 80%
CCCCCCCCCCCCCCCC[N+](C)(C)C[C@@H](OC)[C@@H](C[N+](C)(C)CCCCCCCCCCCCCCCC)OC.[Br-].[Br-] [CATIONIC AMPHIPHILE] | 100% |  |  |  | 
CCCCCCCCCCCCCCCC[N+](C)(C)C[C@H](OC)[C@@H](C[N+](C)(C)CCCCCCCCCCCCCCCC)OC.[Br-].[Br-] [CATIONIC AMPHIPHILE] | 100% | 80% | 30% |  | 
CCCCCCCCCCCCCCCC[N+](C)(C)C[C@H](OC)[C@H](C[N+](C)(C)CCCCCCCCCCCCCCCC)OC.[Br-].[Br-] [CATIONIC AMPHIPHILE] | 100% | 90% | 10% |  | 
